In ChEMBL document CHEMBL1122781, “[(Aminomethyl)aryloxy]acetic acid esters. A new class of high-ceiling diuretics. 1. Effects of nitrogen and aromatic nuclear substitution” (J Med Chem, 1984):

How the values were obtained:
Canis familiaris [1] = test: Diuretic activity was evaluated by measuring amount of Cl- during 0-6 h in urine of normotensive saline loaded dogs at 10.0 mg/kg, po; format: ADME, organism-based, Canis lupus familiaris; parameters: dose 10 mg/kg, route oral; details: dog, in vivo
Summary of the method: (§1)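 Conscious female dogs, each given one oral dose per experiment. Urine and heparinized venous plasma were taken at each collection time. Urine was centrifuged and chilled, and plasma was separated within 30 min. Both were assayed for Na+, K+, Cl−, urate and glucose. Results are mean excretion in mequiv kg−1 (6 h)−1, with at least two dogs per dose.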

Rattus norvegicus [2] = test: Percent change of arterial blood pressure in spontaneously hypertensive rats at the dose of 10 mg/kg (p.o.) after 24 hr (control BP(mm Hg)=219); format: functional; details: route oral
Rattus norvegicus [3] = test: Diuretic activity was evaluated by measuring amount of Cl- during 0-6 hr in urine of normotensive saline loaded rats at 0.1 mg/kg, po; format: ADME, organism-based; parameters: dose 0.1 mg/kg, route oral; details: in vivo
Summary of the method: (§2)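 Male Sprague–Dawley rats (275–375 g), fed and watered ad libitum before testing but not during it, eight per group. Compound in 0.2% methylcellulose/water given orally at 2 mL/kg, immediately followed by a 0.9% saline load equal to 5% of body weight. Rats were kept in individual metabolism cages. Urine was sampled at 2, 6 and 24 h for volume, Na+, K+, Cl−, uric acid and osmolality.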

Rattus norvegicus [4] = test: Diuretic activity was evaluated by measuring amount of Cl- during 0-6 hr in urine of normotensive saline loaded rats at 1.0mg/kg, po; format: ADME, organism-based; details: in vivo, 1 mg/kg; summary of the method: as §2
Canis familiaris [5] = test: Diuretic activity was evaluated by measuring amount of K+ during 0-6 h in urine of normotensive saline loaded dogs at 1.0 mg/kg, po; format: ADME, organism-based, Canis lupus familiaris; parameters: dose 1 mg/kg, route oral; details: dog, in vivo; summary of the method: as §1
Rattus norvegicus [6] = test: Percent change of arterial blood pressure in spontaneously hypertensive rats at the dose of 10 mg/kg (p.o.) after […] (control BP(mm Hg)=219); format: functional; details: route oral
[7] = Diuretic activity was evaluated by measuring amount of K+ during 0-6 hr in urine of normotensive […] monkey at 30mg/kg, po; format: ADME, organism-based; details: simiiformes, in vivo
Summary of the method: (§3)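 Male and female cynomolgus monkeys, fasted 16–18 h with water until dosing, six per dose. Compound or vehicle was given by pediatric nasogastric tube, followed at once by a 50 mL/kg water load. Monkeys were kept in metabolism cages without food or water for 6 h. Urine was collected at 0–1, 1–2, 2–4 and 4–6 h, and volume, electrolytes, uric acid and glucose were measured.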

Canis familiaris [8] = test: Diuretic activity was evaluated by measuring amount of Cl- during 0-6 h in urine of normotensive saline loaded dogs at 3.0 mg/kg, po; format: ADME, organism-based, Canis lupus familiaris; parameters: dose 3 mg/kg, route oral; details: dog, in vivo; summary of the method: as §1
[9] = Diuretic activity was evaluated by measuring amount of K+ during 0-6 h in urine of […] at 10 mg/kg, po; format: ADME, organism-based; parameters: dose 10 mg/kg, route oral; details: simiiformes, in vivo; summary of the method: as §3
Rattus norvegicus [10] = test: Diuretic activity was evaluated by measuring amount of Na+ during 0-6 h in urine of normotensive saline loaded rats at 3.0 mg/kg, po; format: ADME, organism-based; parameters: dose 3 mg/kg, route oral; details: in vivo
Summary of the method: (§4)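 Male normotensive Sprague–Dawley rats (275–375 g), eight per group. Test compound or vehicle (0.2% methylcellulose in water, 2 mL/kg) is given by mouth, followed at once by a 0.9% saline load equal to 5% of body weight. Rats are housed in metabolism cages without food or water. Urine is collected at 2, 6 and 24 h and assayed for Na+, K+, Cl−, uric acid and osmolality.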

Rattus norvegicus [11] = test: Diuretic activity was evaluated by measuring amount of Cl- during 0-6 hr in urine of normotensive saline loaded rats at 10.0mg/kg, po; format: ADME, organism-based; details: in vivo, 10 mg/kg; summary of the method: as §2
[12] = Diuretic activity was evaluated by measuring amount of Cl- during 0-6 h in urine of normotensive […] monkey at 10mg/kg, po; format: ADME, organism-based; details: simiiformes, in vivo; summary of the method: as §3
Rattus norvegicus [13] = test: Diuretic activity was evaluated by measuring amount of Na+ during 0-6 h in urine of normotensive saline loaded rats at 0.3 mg/kg, po; format: ADME, organism-based; parameters: dose 0.3 mg/kg, route oral; details: in vivo; summary of the method: as §4
[14] = Diuretic activity was evaluated by measuring amount of Na+ during 0-6 hr in urine of […] monkey at 3mg/kg, po; format: ADME, organism-based; details: simiiformes, in vivo
Summary of the method: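 Male and female cynomolgus monkeys, fasted 16–18 h with water until dosing, six per dose. Compound or vehicle is given through a nasogastric tube, then a 50 mL/kg water load. No food or water for 6 h in metabolism cages. Urine is collected at 0–1, 1–2, 2–4 and 4–6 h and analyzed for electrolytes, uric acid and glucose.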

Rattus norvegicus [15] = test: Diuretic activity was evaluated by measuring amount of Na+ during 0-6 hr in urine of normotensive saline loaded rats at 0.1 mg/kg, po; format: ADME, organism-based; parameters: dose 0.1 mg/kg, route oral; details: in vivo; summary of the method: as §4
Rattus norvegicus [16] = test: Diuretic activity was evaluated by measuring amount of Na+ during 0-6 h in urine of normotensive saline loaded rats at 10.0 mg/kg, po; format: ADME, organism-based; parameters: dose 10 mg/kg, route oral; details: in vivo; summary of the method: as §4
Rattus norvegicus [17] = test: Diuretic activity was evaluated by measuring amount of Na+ during 0-6 h in urine of normotensive saline loaded rats at 100.0 mg/kg, po; format: ADME, organism-based; parameters: dose 100 mg/kg, route oral; details: in vivo; summary of the method: as §4
Rattus norvegicus [18] = test: Percent change of arterial blood pressure in spontaneously hypertensive rats at the dose of 10 mg/kg (p.o.) after 6 hr (control BP(mm Hg)=219); format: functional; details: route oral
Rattus norvegicus [19] = test: Diuretic activity was evaluated by measuring amount of Cl- during 0-6 h in urine of normotensive saline loaded rats at 30.0 mg/kg, po; format: ADME, organism-based; parameters: dose 30 mg/kg, route oral; details: in vivo; summary of the method: as §2
Rattus norvegicus [20] = test: Diuretic activity was evaluated by measuring amount of Cl- during 0-6 hr in urine of normotensive saline loaded rats at 3.0mg/kg, po; format: ADME, organism-based; details: in vivo, 3 mg/kg; summary of the method: as §2
[21] = Diuretic activity was evaluated by measuring amount of K+ during 0-6 hr in urine of […] monkey at 1 mg/kg, po; format: ADME, organism-based; parameters: dose 1 mg/kg, route oral; details: simiiformes, in vivo; summary of the method: as §3
Rattus norvegicus [22] = test: Diuretic activity was evaluated by measuring amount of K+ during 0-6 hr in urine of normotensive saline loaded rats at 0.3mg/kg, po; format: ADME, organism-based; details: in vivo; summary of the method: as §2
Rattus norvegicus [23] = test: Diuretic activity was evaluated by measuring amount of K+ during 0-6 hr in urine of normotensive saline loaded rats at 0.1 mg/kg, po; format: ADME, organism-based; parameters: dose 0.1 mg/kg, route oral; details: in vivo; summary of the method: as §2
Rattus norvegicus [24] = test: Oral dose necessary to produce an excretion of 2 mequiv of Na+/kg in the rat urine in the 4-h period after peroral administration; format: ADME, organism-based; details: in vivo
Canis familiaris [25] = test: Diuretic activity was evaluated by measuring amount of K+ during 0-6 hr in urine of normotensive saline loaded dogs at 10.0mg/kg, po; format: ADME, organism-based, Canis lupus familiaris; details: dog, in vivo, 10 mg/kg; summary of the method: as §1
Canis familiaris [26] = test: Diuretic activity was evaluated by measuring amount of Na+ during 0-6 hr in urine of normotensive saline loaded dogs at 3.0mg/kg, po; format: ADME, organism-based, Canis lupus familiaris; details: dog, in vivo, 3 mg/kg
Summary of the method: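 Conscious dogs, each given a single oral dose per experiment, with at least two dogs per dose. Urine volume is measured; aliquots are centrifuged and chilled. Heparinized venous blood (4 mL) is drawn at each urine collection. Urine and plasma are analyzed for Na+, K+, Cl−, urate and glucose. Result is mean Na+ excretion in mequiv kg−1 (6 h)−1.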

Rattus norvegicus [27] = test: Percent change of arterial blood pressure in spontaneously hypertensive rats at the dose of 3 mg/kg (p.o.) after 6 hr (control BP(mm Hg)=221); format: functional; details: route oral
[28] = Diuretic activity was evaluated by measuring amount of Cl- during 0-6 h in urine of normotensive […] monkey at 3 mg/kg, po; format: ADME, organism-based; parameters: dose 3 mg/kg, route oral; details: simiiformes, in vivo; summary of the method: as §3
Rattus norvegicus [29] = test: Diuretic activity was evaluated by measuring amount of K+ during 0-6 hr in urine of normotensive saline loaded rats at 30.0mg/kg, po; format: ADME, organism-based; details: in vivo, 30 mg/kg; summary of the method: as §4

CCOC(=O)COc1ccc(C(=O)c2ccc(O)c(CN)c2)c(Cl)c1Cl.Cl
Diuretic activity (Canis familiaris [1]): 7 m equiv kg-1 | Change (Rattus norvegicus [2]): -19% | Diuretic activity (Rattus norvegicus [3]): 8.1 m equiv kg-1 | Diuretic activity (Rattus norvegicus [4]): 14.8 m equiv kg-1 | Diuretic activity (Canis familiaris [5]): 1.6 m equiv kg-1 | Change (Rattus norvegicus [6]): -31% | Diuretic activity [7]: 1.5 m equiv kg-1 | Diuretic activity (Canis familiaris [8]): 7.9 m equiv kg-1 | Diuretic activity [9]: 1.3 m equiv kg-1 | Diuretic activity (Rattus norvegicus [10]): 13.9 m equiv kg-1 | Diuretic activity (Rattus norvegicus [11]): 16.4 m equiv kg-1 | Diuretic activity [12]: 7.2 m equiv kg-1 | Diuretic activity (Rattus norvegicus [13]): 9.6 m equiv kg-1 | Diuretic activity [14]: 5.3 m equiv kg-1 | Diuretic activity (Rattus norvegicus [15]): 6.6 m equiv kg-1 | Diuretic activity (Rattus norvegicus [16]): 14 m equiv kg-1 | Diuretic activity (Rattus norvegicus [17]): 13.8 m equiv kg-1 | Change (Rattus norvegicus [18]): -24% | Diuretic activity (Rattus norvegicus [19]): 17.4 m equiv kg-1 | Diuretic activity (Rattus norvegicus [20]): 16.3 m equiv kg-1 | Diuretic activity [21]: 0.7 m equiv kg-1 | Diuretic activity (Rattus norvegicus [22]): 2.7 m equiv kg-1 | Diuretic activity (Rattus norvegicus [23]): 2.6 m equiv kg-1 | ED2 (Rattus norvegicus [24]): 3 mg/kg | Diuretic activity (Canis familiaris [25]): 1.7 m equiv kg-1 | Diuretic activity (Canis familiaris [26]): 7.5 m equiv kg-1 | Change (Rattus norvegicus [27]): -13% | Diuretic activity [28]: 5.3 m equiv kg-1 | Diuretic activity (Rattus norvegicus [29]): 3.8 m equiv kg-1
